Measurements as given in ChEMBL document CHEMBL4043094, “Azobenzene-containing photoswitchable proteasome inhibitors with selective activity and cellular toxicity” (Bioorg Med Chem, 2017).

Experiments:
[1] = Inhibition of chymotrypsin-like activity of 20S proteasome in rabbit 20S proteasome pre-incubated for 10 mins before Suc-Leu-Leu-Val-Tyr-AMC substrate addition and measured after 2 hrs by fluorescence assay; parameters: species or system Oryctolagus cuniculus
Summary of the method: (§1)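 IC50 (nM) was determined for each compound twice: in its non-irradiated form and again after light irradiation.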

[2] = Inhibition of caspase-like activity of 20S proteasome in rabbit 20S proteasome pre-incubated for 10 mins before Suc-Leu-Leu-Val-Tyr-AMC substrate addition and measured after 2 hrs by fluorescence assay; parameters: species or system Oryctolagus cuniculus; summary of the method: as §1
[3] = tested on: HCT-116; experiment: Cytotoxicity against human HCT116 cells incubated for 48 hrs by 7AAD dye based flow cytometry; assay type: functional; settings: HCT-116, 48 h, read-out: LD50 (the source's name)
Summary of the method: (§2)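 Apoptosis dose-response over 48 h treatment. Each inhibitor was tested in two forms: the thermally adapted trans state and the cis photostationary state.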

[4] = tested on: MDA-MB-468; experiment: Cytotoxicity against human MDA-MB-468 cells incubated for 48 hrs by 7AAD dye based flow cytometry; assay type: functional; settings: MDA-MB-468, 48 h, read-out: LD50 (the source's name); summary of the method: as §2
[5] = Stability in DMSO; assay type: physicochemical
[6] = Cytotoxicity against human MCF10A cells incubated for 48 hrs by 7AAD dye based flow cytometry; assay type: cell-based, MCF-10A; settings: read-out: LD50
[7] = tested on: MCF-10A; experiment: Cytotoxicity against human MCF10A cells at 5000 nM incubated for 48 hrs by 7AAD dye based flow cytometry; assay type: cell-based; settings: 5 µM

Compound | IC50 [1] | IC50 [2] | CC50 [3] | CC50 [4] | Stability [5] | CC50 at 48 h [6] | Activity [7]
CC(C)C[C@H](NC(=O)[C@@H](NC(=O)c1cccc(/N=N\c2ccccc2)c1)[C@@H](C)O)B1OC2C[C@@H]3C[C@@H](C3(C)C)[C@]2(C)O1 (stereo not given in full) | 0.084 µM | 0.759 µM | – | – | – | – | –
Cc1cc(C)cc(/N=N/c2ccc(C[C@H](NC(=O)OC(C)(C)C)C(=O)N[C@@H](CC(C)C)B3OC4C[C@@H]5C[C@@H](C5(C)C)[C@]4(C)O3)cc2)c1 (stereo not given in full) | 0.053 µM | 0.211 µM | – | – | – | – | –
Cc1cc(C)cc(/N=N\c2ccc(C[C@H](NC(=O)OC(C)(C)C)C(=O)N[C@@H](CC(C)C)B3OC4C[C@@H]5C[C@@H](C5(C)C)[C@]4(C)O3)cc2)c1 (stereo not given in full) | 0.041 µM | 0.214 µM | – | – | – | – | –
CC(C)C[C@H](NC(=O)[C@H](Cc1ccc(/N=N\c2ccc(-c3ccccc3)cc2)cc1)NC(=O)OC(C)(C)C)B1OC2C[C@@H]3C[C@@H](C3(C)C)[C@]2(C)O1 (stereo not given in full) | 0.054 µM | 0.303 µM | 0.212 µM | 0.144 µM | > 48 h | 0.683 µM | –
CC(C)C[C@H](NC(=O)[C@H](Cc1ccc(/N=N/c2ccccc2)cc1)NC(=O)OC(C)(C)C)B1OC2C[C@@H]3C[C@@H](C3(C)C)[C@]2(C)O1 (stereo not given in full) | 0.01 µM | 0.107 µM | – | – | – | – | –
CC(C)C[C@H](NC(=O)[C@@H](NC(=O)c1cccc(-c2ccccc2)n1)[C@@H](C)O)B(O)O [DELANZOMIB] | 0.01 µM | 0.059 µM | – | – | – | – | –
CC(C)C[C@H](NC(=O)[C@@H](NC(=O)c1cccc(/N=N/c2ccc(-c3ccccc3)cc2)c1)[C@@H](C)O)B1OC2C[C@@H]3C[C@@H](C3(C)C)[C@]2(C)O1 (stereo not given in full) | 0.022 µM | 0.498 µM | – | – | – | – | –
Cc1cc(C)cc(/N=N/c2cccc(C(=O)N[C@H](C(=O)N[C@@H](CC(C)C)B3OC4C[C@@H]5C[C@@H](C5(C)C)[C@]4(C)O3)[C@@H](C)O)c2)c1 (stereo not given in full) | 0.055 µM | 1.62 µM | – | – | – | – | –
CC(C)C[C@H](NC(=O)[C@H](Cc1ccc(/N=N\c2ccccc2)cc1)NC(=O)OC(C)(C)C)B1OC2C[C@@H]3C[C@@H](C3(C)C)[C@]2(C)O1 (stereo not given in full) | 0.012 µM | 0.11 µM | – | – | – | – | –
CC(C)C[C@H](NC(=O)[C@H](Cc1ccc(/N=N/c2ccc(-c3ccccc3)cc2)cc1)NC(=O)OC(C)(C)C)B1OC2C[C@@H]3C[C@@H](C3(C)C)[C@]2(C)O1 (stereo not given in full) | 0.011 µM | 0.46 µM | 1.03 µM | 0.246 µM | – | – | Non-Toxic
CC(C)C[C@H](NC(=O)[C@@H](NC(=O)c1cccc(/N=N\c2ccc(-c3ccccc3)cc2)c1)[C@@H](C)O)B1OC2C[C@@H]3C[C@@H](C3(C)C)[C@]2(C)O1 (stereo not given in full) | 0.029 µM | 0.727 µM | – | – | – | – | –
CC(C)C[C@H](NC(=O)[C@@H](NC(=O)c1cccc(/N=N/c2ccccc2)c1)[C@@H](C)O)B1OC2C[C@@H]3C[C@@H](C3(C)C)[C@]2(C)O1 (stereo not given in full) | 0.017 µM | 0.868 µM | – | – | – | – | –
Cc1cc(C)cc(/N=N\c2cccc(C(=O)N[C@H](C(=O)N[C@@H](CC(C)C)B3OC4C[C@@H]5C[C@@H](C5(C)C)[C@]4(C)O3)[C@@H](C)O)c2)c1 (stereo not given in full) | 0.249 µM | 1.63 µM | – | – | – | – | –
CC(C)C[C@H](NC(=O)[C@H](Cc1ccccc1)NC(=O)c1cnccn1)B(O)O [BORTEZOMIB] | 0.005 µM | 0.076 µM | – | – | – | – | –
